For orientation: IC50 means the point on the concentration scale where inhibition reaches its midpoint. Broadly, the EC50 is the midpoint of the concentration-response curve. Low readings indicate a more potent agent, high ones a less potent agent. The term Ki denotes the dissociation constant of the complex between target and ligand, obtained from inhibition or displacement. High values mean a looser hold on the target, low ones a stronger hold on the target.

For assay [1], the target named is T1, Melanocortin receptor 4 (Homo sapiens, UniProt P32245). Briefly: Inhibition of human melanocortin 4 receptor.
T1 sequence (P32245 whole entry): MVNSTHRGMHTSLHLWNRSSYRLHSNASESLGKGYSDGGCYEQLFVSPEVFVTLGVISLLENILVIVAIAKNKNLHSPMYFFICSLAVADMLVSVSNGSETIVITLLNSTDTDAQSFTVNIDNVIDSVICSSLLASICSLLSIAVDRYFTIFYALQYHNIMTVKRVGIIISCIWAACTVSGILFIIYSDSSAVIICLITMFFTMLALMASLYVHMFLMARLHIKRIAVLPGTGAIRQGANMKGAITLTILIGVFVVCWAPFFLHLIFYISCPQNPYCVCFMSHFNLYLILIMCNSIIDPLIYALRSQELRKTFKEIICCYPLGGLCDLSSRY
Assay [2] addresses T1, Melanocortin receptor 4. Briefly: (§1) Effective concentration of peptide at 50% maximal cAMP generation. The format is functional.
The target in assay [3] is T2, Melanocortin receptor 5 (Homo sapiens, UniProt P33032). Briefly: Inhibition of human melanocortin 5 receptor.
T2 sequence (P33032 whole entry): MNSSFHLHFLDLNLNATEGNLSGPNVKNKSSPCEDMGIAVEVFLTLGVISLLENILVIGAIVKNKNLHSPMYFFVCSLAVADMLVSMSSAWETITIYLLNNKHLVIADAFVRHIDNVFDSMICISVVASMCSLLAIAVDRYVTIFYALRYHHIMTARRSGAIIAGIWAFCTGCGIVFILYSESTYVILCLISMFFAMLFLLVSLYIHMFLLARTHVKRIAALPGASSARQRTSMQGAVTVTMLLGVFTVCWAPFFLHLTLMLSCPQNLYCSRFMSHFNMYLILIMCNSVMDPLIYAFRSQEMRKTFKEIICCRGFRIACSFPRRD
Assay [4] has as its target T3, Melanocortin receptor 3 (Homo sapiens, UniProt P41968). The description is as §1. The assay is classed as functional. The method in brief:
(§2)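 Receptor-transfected human MCR HEK293 cells were seeded at 50 000 cells/well 48 h before the assay. The reaction was stopped with ice-cold Tris/EDTA, and lysates were boiled 15 min. cAMP was measured by competitive binding kit.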

The target of assay [5] is T2, Melanocortin receptor 5. The assay is described as §1. The format is functional. The method in brief: as §2
Assay [6] concerns the target T3, Melanocortin receptor 3. Briefly: Inhibition of human Melanocortin 3 receptor.
The target of assay [7] is T2, Melanocortin receptor 5. Briefly: (§3) Effective concentration of peptide at 50% maximal cAMP generation (10e-10 to 10e-4 M). The assay is classed as functional. The method in brief:
(§4)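 Receptor-transfected human MCR HEK293 cells were seeded at 50 000 cells/well 48 h before the assay. Cells were preincubated in EBSS with 0.5 mM IBMX for 1 min at 37 °C, then exposed to peptide (10^-10 to 10^-4 M) for 3 min at 37 °C. The reaction was stopped with ice-cold Tris/EDTA, and lysates were boiled 15 min. cAMP was measured by competitive binding kit.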

For assay [8], the target named is T1, Melanocortin receptor 4. The assay is described as §3. The assay is classed as functional. A digest of the protocol: as §4
Assay [9] deals with T2, Melanocortin receptor 5. Briefly: Inhibitory activity against human melanocortin receptor human Melanocortin 5 receptor was determined. A digest of the protocol:
(§5)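 Whole-cell competition binding in HEK293 cells stably transfected with human MCRs (CMVneo vector), 50 000 cells/well seeded 48 h before. Binding buffer: MEM, 25 mM HEPES pH 7.4, 0.2% BSA, 1,10-phenanthroline, leupeptin, bacitracin. Cells were incubated with unlabeled peptide (10^-10 to 10^-4 M) and 0.1386 nM [125I-Tyr2]-[Nle4,D-Phe7]α-MSH for 40 min at 37 °C, then washed, lysed (NaOH/Triton X-100) and gamma-counted.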

In assay [10] the target is T1, Melanocortin receptor 4. Briefly: Inhibitory activity against human melanocortin receptor human Melanocortin 4 receptor was determined. The method in brief: as §5
Assay [11] addresses T3, Melanocortin receptor 3. Briefly: Inhibitory activity against human Melanocortin 3 receptor was determined. A digest of the protocol:
as §5

Positions of bridges follow the written chain, without caps; N, C: chain ends. Non-standard residues stand in square brackets, D forms with d. Residues, ends and D or L forms follow the SMILES beside them. d2Nal = N[C@H](Cc1ccc2ccccc2c1)C(=O)O

T3 sequence (P41968 whole entry): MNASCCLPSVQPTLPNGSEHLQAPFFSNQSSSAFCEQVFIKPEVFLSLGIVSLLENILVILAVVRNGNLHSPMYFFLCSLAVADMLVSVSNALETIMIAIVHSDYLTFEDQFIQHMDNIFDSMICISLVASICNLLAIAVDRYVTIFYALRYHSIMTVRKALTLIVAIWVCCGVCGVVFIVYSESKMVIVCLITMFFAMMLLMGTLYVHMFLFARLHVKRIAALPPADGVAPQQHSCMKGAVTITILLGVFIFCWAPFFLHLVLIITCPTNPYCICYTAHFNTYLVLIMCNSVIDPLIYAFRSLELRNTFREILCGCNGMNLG

For `CC(=O)N[C@H]1CSSC[C@@H](C(=O)N2CCC[C@H]2C(=O)N2CCC[C@H]2C(=O)N[C@@H](CCCCN)C(=O)N[C@@H](CC(=O)O)C(N)=O)NC(=O)[C@H](Cc2c[nH]c3ccccc23)NC(=O)[C@H](CCCN=C(N)N)NC(=O)[C@@H](Cc2ccc3ccccc3c2)NC(=O)[C@H](Cc2c[nH]cn2)NC(=O)[C@H](CCC(=O)O)NC1=O`, the IC50 in [1] is 0.0034 µM; in assay [3] it was 0.18 µM; in [6], 0.13 µM. Further, the figures for the EC50 in assay [2], in assay [4] and in assay [5] were 0.0061 µM, greater than 10 µM and 0.19 µM, respectively.

On to `CC(=O)N[C@H]1CSSC[C@H](C(=O)N2CCC[C@H]2C(=O)N2CCC[C@H]2C(=O)N[C@@H](CCCCN)C(=O)N[C@@H](CC(=O)O)C(N)=O)NC(=O)[C@H](Cc2c[nH]c3ccccc23)NC(=O)[C@H](CCCNC(=N)N)NC(=O)[C@@H](Cc2ccccc2)NC(=O)[C@H](Cc2c[nH]cn2)NC(=O)[C@H](CCC(=O)O)NC1=O`, for which the IC50 is greater than 10 µM in assay [1], 0.01 µM in assay [3] and 5.6 µM in [6]. Further, the EC50 in [2], in [4] and in [5] was greater than 10 µM each time.

As to `CC(=O)N[C@@H]1CSSC[C@@H](C(=O)N2CCC[C@H]2C(=O)N2CCC[C@H]2C(=O)N[C@@H](CCCCN)C(=O)N[C@@H](CC(=O)O)C(N)=O)NC(=O)[C@H](Cc2c[nH]c3ccccc23)NC(=O)[C@H](CCCN=C(N)N)NC(=O)[C@@H](Cc2ccc3ccccc3c2)NC(=O)[C@H](Cc2c[nH]cn2)NC(=O)[C@H](CCC(=O)O)NC1=O`, the concentration for a half-maximal effect (EC50) was 0.88 µM in assay [7], greater than 10 µM in [2] and greater than 10 µM in assay [4]. Also, the IC50 in [1] came to 3.7 µM; in assay [3], 26 µM; in assay [6] it was 0.2 µM.

Take `CC(=O)N[C@@H]1CSSC[C@@H](C(=O)N2CCC[C@H]2C(=O)N2CCC[C@H]2C(=O)N[C@@H](CCCCN)C(=O)N[C@@H](CC(=O)O)C(N)=O)NC(=O)[C@H](Cc2c[nH]c3ccccc23)NC(=O)[C@H](CCCNC(=N)N)NC(=O)[C@@H](Cc2ccccc2)NC(=O)[C@H](Cc2c[nH]cn2)NC(=O)[C@H](CCC(=O)O)NC1=O`: the IC50 is 37 µM in assay [1], 0.073 µM in assay [3] and 0.62 µM in assay [6]. Moreover, the EC50 in assay [2], in assay [4] and in [5] was greater than 10 µM throughout.

Regarding `CC(=O)N[C@@H]1C(=O)N[C@@H](CCC(=O)O)C(=O)N[C@@H](Cc2c[nH]cn2)C(=O)N[C@H](Cc2ccc3ccccc3c2)C(=O)N[C@@H](CCCN=C(N)N)C(=O)N[C@@H](Cc2c[nH]c3ccccc23)C(=O)N[C@H](C(=O)N2CCC[C@H]2C(=O)N2CCC[C@H]2C(=O)N[C@@H](CCCCN)C(=O)N[C@@H](CC(=O)O)C(N)=O)CSSC1(C)C`, the IC50 in assay [1] was found to be 0.75 µM; in assay [3], 0.094 µM; in assay [6], 0.003 µM. The EC50 in assay [2], in assay [4] and in assay [5] was greater than 10 µM in each case.

Take `CC(=O)N[C@H]1CC(=O)NCCCC[C@@H](C(=O)N2CCC[C@H]2C(=O)N2CCC[C@H]2C(=O)N[C@@H](CCCCN)C(=O)N[C@@H](CC(=O)O)C(N)=O)NC(=O)[C@H](Cc2c[nH]c3ccccc23)NC(=O)[C@H](CCCNC(=N)N)NC(=O)[C@@H](Cc2ccccc2)NC(=O)[C@H](Cc2c[nH]cn2)NC(=O)[C@H](CCC(=O)O)NC1=O`: the IC50 in [1] is greater than 10 µM; in [3], greater than 10 µM; in [6] it was greater than 1 µM. For the same molecule, the concentration giving a half-maximal response (EC50) in assay [2], in assay [4] and in assay [5] was greater than 10 µM throughout.

Regarding `CC(=O)N[C@H]1CSSC[C@@H](C(=O)N2CCC[C@H]2C(=O)N2CCC[C@H]2C(=O)N[C@@H](CCCCN)C(=O)N[C@@H](CC(=O)O)C(N)=O)NC(=O)[C@H](Cc2c[nH]c3ccccc23)NC(=O)[C@H](CCCNC(=N)N)NC(=O)[C@@H](Cc2ccc3ccccc3c2)NC(=O)[C@@H]2CCCN2C(=O)[C@H](CCC(=O)O)NC1=O`, the EC50 in [8], in assay [4] and in assay [5] was greater than 10 µM each time. Besides, the IC50 is 17 µM in [1], 97 µM in assay [3] and 0.031 µM in assay [6].

With `CC(=O)N[C@H]1CSSC[C@@H](C(=O)N2CCC[C@H]2C(=O)N2CCC[C@H]2C(=O)N[C@@H](CCCCN)C(=O)N[C@@H](CC(=O)O)C(N)=O)NC(=O)[C@H](Cc2c[nH]c3ccccc23)NC(=O)[C@H](CCCNC(=N)N)NC(=O)[C@@H](Cc2ccccc2)NC(=O)[C@@H]2CCCN2C(=O)[C@H](CCC(=O)O)NC1=O`, the figures for the EC50 in assay [7], in [2] and in [4] were 0.38 µM, greater than 10 µM and 0.401 µM, respectively. The IC50 is 3.3 µM in [1], 0.2 µM in assay [3] and greater than 1 µM in assay [6].

On to `CC(=O)N[C@H]1CSSC[C@H](C(=O)N2CCC[C@H]2C(=O)N2CCC[C@H]2C(=O)N[C@@H](CCCCN)C(=O)N[C@@H](CC(=O)O)C(N)=O)NC(=O)[C@H](Cc2c[nH]c3ccccc23)NC(=O)[C@H](CCCN=C(N)N)NC(=O)[C@@H](Cc2ccc3ccccc3c2)NC(=O)[C@H](Cc2c[nH]cn2)NC(=O)[C@H](CCC(=O)O)NC1=O`, for which the IC50 in assay [1] amounted to 40 µM; in [3], 15 µM; in assay [6], 2.9 µM. The EC50 in [2], in [4] and in [5] was greater than 10 µM each time.

On to `CC(=O)N[C@@H]1C(=O)N[C@@H](CCC(=O)O)C(=O)N[C@@H](Cc2c[nH]cn2)C(=O)N[C@H](Cc2ccccc2)C(=O)N[C@@H](CCCN=C(N)N)C(=O)N[C@@H](Cc2c[nH]c3ccccc23)C(=O)N[C@H](C(=O)N2CCC[C@H]2C(=O)N2CCC[C@H]2C(=O)N[C@@H](CCCCN)C(=O)N[C@@H](CC(=O)O)C(N)=O)CSSC1(C)C`, for which the concentration for half-maximal inhibition (IC50) was found to be 1.1 µM in assay [1], 27 µM in assay [3] and 0.43 µM in assay [6]. In addition, the half-maximal effective concentration (EC50) in assay [2] is 0.0063 µM; in assay [4] it was 0.0028 µM; in assay [5], greater than 10 µM.

On to `CC(=O)N[C@H]1CSSC[C@@H](C(=O)N2CCC[C@H]2C(=O)N2CCC[C@H]2C(=O)N[C@@H](CCCCN)C(=O)N[C@@H](CC(=O)O)C(N)=O)NC(=O)CNC(=O)[C@H](Cc2c[nH]c3ccccc23)NC(=O)[C@H](CCCNC(=N)N)NC(=O)[C@@H](Cc2ccc3ccccc3c2)NC(=O)[C@H](Cc2c[nH]cn2)NC(=O)[C@H](CCC(=O)O)NC1=O` (Ac-CEH[d2Nal]RWGCPPKD-NH2; disulfide 1-8), for which the Ki in assay [9] turned out to be 0.694 µM; in assay [10] it was 0.0031 µM; in assay [11], 0.054 µM.

These data come from ChEMBL document CHEMBL1145056, “Structure-activity relationships of novel cyclic alpha-MSH/beta-MSH hybrid analogues that lead to potent and selective ligands for the human MC3R and human MC5R” (J Med Chem, 2003).
